Measured values as given in ChEMBL document CHEMBL1124216, “A novel class of potential central nervous system agents. 3-Phenyl-2-(1-piperazinyl)-5H-1-benzazepines” (1988).

Key:
Assay type in all cases: functional
[1] = test system: Mus musculus; assay: The homovanillic acid (HVA) levels in mouse brain at 50 mg/kg of dose.
Summary of the method: (§1)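 Mice dosed orally in 0.5% aqueous tragacanth; brains of five mice per compound pooled. Homovanillic acid measured in brain extracts and reported as brain level.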

[2] = test system: Mus musculus; assay: Antiexploratory activity (EXPL) of mice determined by an antimex activity meter, 50 mg/kg of dose was administered perorally; potent inhibition; conditions: route oral
[3] = test system: Mus musculus; assay: Antireserpine activity (RES) of mice after peroral administration of 50 mg/kg of compound; Slight inhibition (31-50%); conditions: route oral
[4] = test system: Mus musculus; assay: The homovanillic acid (HVA) levels in mouse brain at 10 mg/kg of dose.; summary of the method: as §1
[5] = test system: Mus musculus; assay: 3,4 -Dihydroxy phenylacetic acid (DOPAC) levels in mouse brain at 10 mg/kg dose.
Summary of the method: (§2)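 Male Std-ddY mice, 20-25 g, dosed orally with compound in 0.5% aqueous tragacanth. DOPAC was measured fluorometrically after purification by column chromatography on Sephadex G-10 and QAE-Sephadex. Brains from five mice per compound were pooled for each determination.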

[6] = test system: Canis familiaris; assay: Inhibition of apomorphine induced emesis in dogs at 1 mg/kg of dose.; conditions: Canis lupus familiaris
Summary of the method: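 Beagle dogs (10-15 kg), groups of three, given compound po in a gelatin capsule; 2 h later apomorphine hydrochloride 0.3 mg/kg sc. Vomiting counted for 1 h; mean inhibition as percent of control. ED50 is the dose giving 50% inhibition of emesis, by Litchfield-Wilcoxon.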

[7] = test system: Mus musculus; assay: Exploratory activity of mice determined by an antimex activity meter, 50 mg/kg of dose was administered perorally; conditions: Mus musculus, po
Summary of the method: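 Male Std-ddY mice (20-25 g), five per dose; compound in 0.5% aqueous tragacanth given orally. Two hours later each mouse placed in an Animex activity meter cage and locomotor activity counted for 3 min. Mean suppression expressed as percent inhibition of control; ED50 by Litchfield-Wilcoxon.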

[8] = test system: Mus musculus; assay: Exploratory activity of mice determined by an antimex activity meter, 10 mg/kg of dose was administered perorally; conditions: route oral
[9] = test system: Mus musculus; assay: 3,4 -Dihydroxy phenylacetic acid (DOPAC) levels in mouse brain at 50 mg/kg dose.; summary of the method: as §2
[10] = test system: Mus musculus; assay: Antiexploratory activity (EXPL) of mice determined by an antimex activity meter, 10 mg/kg of dose was administered perorally; No inhibition; conditions: route oral
[11] = test system: Mus musculus; assay: Antimaximal electroshock seizure (MES) activity in mice after peroral administration of 100 mg/kg of compound; 3/5; conditions: route oral
[12] = test system: Mus musculus; assay: Antitremorine activity(TRM) of mice after peroral administration of 100 mg/kg of compound; No inhibition; conditions: route oral
[13] = test system: Mus musculus; assay: Antireserpine activity (RES) of mice after peroral administration of 100 mg/kg of compound; No inhibition; conditions: route oral
[14] = test system: Mus musculus; assay: Antimaximal electroshock seizure activity was determined in mice when administered perorally; conditions: po
[15] = test system: Mus musculus; assay: Antiexploratory activity (EXPL) of mice determined by an antimex activity meter, 100 mg/kg of dose was administered perorally; No inhibition; conditions: route oral
[16] = test system: Mus musculus; assay: Antipentylene tetrazole activity was determined in mice when administered perorally; conditions: po
Summary of the method: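 Groups of five male Std-ddY mice received compound orally in 0.5% tragacanth, then pentylenetetrazole 175 mg/kg ip. Blockade of the tonic extensor component scored as anticonvulsant. ED50 was the dose protecting 50% of animals (Litchfield-Wilcoxon).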

[17] = test system: Mus musculus; assay: Antimaximal electroshock seizure (MES) activity in mice after peroral administration of 10 mg/kg of compound; 0/5; conditions: route oral
[18] = test system: Mus musculus; assay: Antitremorine activity(TRM) of mice after peroral administration of 100 mg/kg of compound; Moderate inhibition (51-71%); conditions: route oral
[19] = test system: Mus musculus; assay: Antimaximal electroshock seizure (MES) activity in mice after peroral administration of 100 mg/kg of compound; 4/5; conditions: route oral
[20] = test system: Mus musculus; assay: Antitremorine activity(TRM) of mice after peroral administration of 100 mg/kg of compound; conditions: route oral
[21] = test system: Mus musculus; assay: Antiexploratory activity (EXPL) of mice determined by an antimex activity meter,100 mg/kg of dose was administered perorally; No inhibition
[22] = test system: Mus musculus; assay: Antitremorine activity(TRM) of mice after peroral administration of 10 mg/kg of compound; No inhibition; conditions: route oral
[23] = test system: Mus musculus; assay: Antiexploratory activity (EXPL) of mice determined by an antimex activity meter, 50 mg/kg of dose was administered perorally; Moderate inhibition (51-71%); conditions: route oral

| Compound | Control [1] | Control [4] | Control [5] | inhibition in vivo at 1 mg/kg [6] | inhibition in vivo at 50 mg/kg [7] | inhibition in vivo at 10 mg/kg [8] | Control [9] | inhibition in vivo at 10 mg/kg [10] | inhibition in vivo at 100 mg/kg [13] | ED50 [14] | inhibition in vivo at 100 mg/kg [15] | ED50 [16] | Activity [17] | Activity [19] | also measured |
| --- | --- | --- | --- | --- | --- | --- | --- | --- | --- | --- | --- | --- | --- | --- | --- |
| CCN1CCN(C2=Nc3ccccc3CC=C2c2ccc(F)cc2)CC1.Cl.Cl | 461% | 432% | 287% | 100% | 86.8% | 10.6% | 345% | < 30% | – | – | – | – | – | – | inhibition in vivo at 50 mg/kg [2]: > 71%; inhibition in vivo at 50 mg/kg [3]: 31% |
| CCN1CCN(C2=Nc3ccc(Br)cc3CC=C2c2ccccc2)CC1.Cl.Cl | – | – | – | – | – | – | – | – | < 30% | 30.7 mg/kg | < 30% | 17.2 mg/kg | – | – | Activity [11]: 3; inhibition in vivo at 100 mg/kg [12]: < 30% |
| Cl.Cl.OCCN1CCN(C2=Nc3ccc(Cl)cc3CC=C2c2ccccc2)CC1 | – | – | – | – | – | – | – | – | < 30% | 49.5 mg/kg | < 30% | 26.5 mg/kg | 0 | 4 | inhibition in vivo at 100 mg/kg [18]: 51% |
| CCN1CCN(C2=Nc3ccc(C)cc3CC=C2c2ccccc2)CC1.Cl.Cl | – | – | – | – | – | – | – | – | < 30% | 70.2 mg/kg | – | 32.3 mg/kg | 0 | 4 | inhibition in vivo at 100 mg/kg [20]: > 71%; Inhibition [21]: <30%; inhibition in vivo at 10 mg/kg [22]: < 30% |
| Cl.Cl.OCCN1CCN(C2=Nc3ccccc3CC=C2c2ccc(F)cc2)CC1 | 349% | 243% | 262% | 100% | 68.4% | 19.6% | 369% | < 30% | – | – | – | – | – | – | inhibition in vivo at 50 mg/kg [23]: 51% |
